Laboratory results from ChEMBL document CHEMBL1155605, “Effect of lichen metabolites on thylakoid electron transport and photophosphorylation in isolated spinach chloroplasts” (J Nat Prod, 2000).
The source made the active and inactive calls. No cut-off for these calls is given here.

Legend:
Spinacia oleracea [1] = assay: Effect on uncoupled photosystem 2 of spinach chloroplast assessed as inhibition of electron transport rate of water to silicomolybdate at 250 uM relative to control
Outline: (§1)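 Intact thylakoids from market spinach leaves, stored dark 1 h at 0 °C. Uncoupled medium: 100 mM sorbitol, 5 mM MgCl2, 10 mM KCl, 15 mM tricine pH 8.0, 0.5 mM KCN, 300 µM ferricyanide, 1 µM DBMIB, 100 µM DCPIP, 6 mM NH4Cl, plus 200 µM SiMo and 10 µM DCMU. O2 evolution by Clark electrode under filtered actinic light for 2 min. Activity expressed relative to control.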

Spinacia oleracea [2] = assay: Effect on uncoupled photosystem 2 of spinach leaves chloroplast assessed as inhibition of electron transport from diphenylcarbazide to 2,6-dichlorophenol indophenol at 200 uM relative to control
Outline: (§2)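 Tris-treated (0.8 M, pH 8.0) spinach thylakoids in uncoupled medium with 200 µM DPC, 100 µM DCPIP, 1 µM DBMIB and 6 mM NH4Cl. DCPIP reduction followed spectrophotometrically. Activity expressed relative to control.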

Echinochloa crus-galli [3] = assay: Phytogrowth-inhibitory activity against Echinochloa crusgalli assessed as inhibition of seedling germination; type: functional, organism-based
Spinacia oleracea [4] = assay: Effect on uncoupled photosystem 2 of spinach leaves chloroplast assessed as inhibition of electron transport from water to 2,6-dichlorophenol indophenol at 50 uM relative to control
Outline: (§3)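 Uncoupled PSII as DCPIP-supported O2 evolution, monitored polarographically with a Clark electrode. Spinach thylakoids in 100 mM sorbitol, 5 mM MgCl2, 10 mM KCl, 15 mM tricine pH 8.0 and 0.5 mM KCN. Ferricyanide 300 µM replaces MV; 1 µM DBMIB, 100 µM DCPIP and 6 mM NH4Cl added. Illumination 2 min through 1% CuSO4 filter. Activity relative to control.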

[5] = Inhibition of photosynthetic phosphorylation from water to methyl viologen in spinach leaves chloroplast; type: functional, Spinacia oleracea; settings: read-out: I50
Outline: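 ATP synthesis determined titrimetrically by pH change, with 0.05 mM MV as Hill acceptor in 100 mM sorbitol, 5 mM MgCl2, 10 mM KCl, 1 mM tricine pH 8.0. Compounds at 50–300 µM; DCMU at 0.01–10.0 µM as reference. I50 extrapolated from the percent-activity versus concentration plot.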

Spinacia oleracea [6] = assay: Effect on uncoupled photosystem 2 of spinach chloroplast assessed as inhibition of electron transport rate of water to silicomolybdate at 200 uM relative to control; outline: as §1
Spinacia oleracea [7] = assay: Effect on uncoupled photosystem 2 of spinach leaves chloroplast assessed as inhibition of electron transport from diphenylcarbazide to 2,6-dichlorophenol indophenol at 250 uM relative to control; outline: as §2
Echinochloa crus-galli [8] = assay: Phytogrowth-inhibitory activity against Echinochloa crusgalli assessed as inhibition of seedling growth; type: functional, organism-based
Outline: (§4)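 Petri-dish seed assay at 28 °C, run at 1, 10, 100 and 1000 µg/mL with 2,4-D as positive control. Data analysed by ANOVA (p<0.05). IC50 in molar units obtained by Probit analysis of percent radicle growth inhibition.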

Spinacia oleracea [9] = assay: Effect on uncoupled photosystem 2 of spinach leaves chloroplast assessed as inhibition of electron transport from diphenylcarbazide to 2,6-dichlorophenol indophenol at 50 uM relative to control; outline: as §2
Spinacia oleracea [10] = assay: Effect on uncoupled photosystem 2 of spinach chloroplast assessed as inhibition of electron transport rate of water to silicomolybdate at 300 uM relative to control; outline: as §1
[11] = tested on: Amaranthus hypochondriacus; assay: Phytogrowth-inhibitory activity against Amaranthus hypochondriacus assessed as inhibition of seedling growth; type: functional, organism-based; outline: as §4
Spinacia oleracea [12] = assay: Effect on uncoupled photosystem 2 of spinach leaves chloroplast assessed as inhibition of electron transport from water to 2,6-dichlorophenol indophenol at 200 uM relative to control; outline: as §3
Spinacia oleracea [13] = assay: Effect on uncoupled photosystem 2 of spinach leaves chloroplast assessed as inhibition of electron transport from diphenylcarbazide to 2,6-dichlorophenol indophenol at 150 uM relative to control; outline: as §2
Spinacia oleracea [14] = assay: Effect on uncoupled photosystem 2 of spinach chloroplast assessed as inhibition of electron transport rate of water to silicomolybdate at 50 uM relative to control; outline: as §1
Spinacia oleracea [15] = assay: Effect on uncoupled photosystem 2 of spinach leaves chloroplast assessed as inhibition of electron transport from water to 2,6-dichlorophenol indophenol at 300 uM relative to control; outline: as §3
Spinacia oleracea [16] = assay: Effect on uncoupled photosystem 2 of spinach leaves chloroplast assessed as inhibition of electron transport from water to 2,6-dichlorophenol indophenol at 100 uM relative to control; outline: as §3
Spinacia oleracea [17] = assay: Effect on uncoupled photosystem 2 of spinach leaves chloroplast assessed as inhibition of electron transport from diphenylcarbazide to 2,6-dichlorophenol indophenol at 300 uM relative to control; outline: as §2
Spinacia oleracea [18] = assay: Inhibition of photophosphorylation in spinach leaves chloroplast assessed as inhibition of noncyclic electron transport from water to methyl viologen in uncoupled condition; type: functional
Outline: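 Water→0.05 mM MV O2 uptake measured with a Clark electrode in basal medium (15 mM tricine pH 8.0, 0.5 mM KCN) plus 6 mM NH4Cl as uncoupler, with 2 min actinic illumination. Compounds at 50–300 µM. I50 from the percent-activity versus concentration plot.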

Spinacia oleracea [19] = assay: Effect on uncoupled photosystem 2 of spinach leaves chloroplast assessed as inhibition of electron transport from water to 2,6-dichlorophenol indophenol at 250 uM relative to control; outline: as §3
Spinacia oleracea [20] = assay: Effect on uncoupled photosystem 2 of spinach chloroplast assessed as inhibition of electron transport rate of water to silicomolybdate at 100 uM relative to control; outline: as §1
Spinacia oleracea [21] = assay: Effect on uncoupled photosystem 2 of spinach chloroplast assessed as inhibition of electron transport rate of water to silicomolybdate at 150 uM relative to control; outline: as §1
[22] = tested on: Amaranthus hypochondriacus; assay: Phytogrowth-inhibitory activity against Amaranthus hypochondriacus assessed as inhibition of seedling germination; type: functional, organism-based
Spinacia oleracea [23] = assay: Effect on uncoupled photosystem 2 of spinach leaves chloroplast assessed as inhibition of electron transport from water to 2,6-dichlorophenol indophenol at 150 uM relative to control; outline: as §3
Spinacia oleracea [24] = assay: Effect on uncoupled photosystem 2 of spinach leaves chloroplast assessed as inhibition of electron transport from diphenylcarbazide to 2,6-dichlorophenol indophenol at 100 uM relative to control; outline: as §2
[25] = Inhibition of light-dependent proton uptake in spinach leaves chloroplast; type: functional, Spinacia oleracea; settings: read-out: I50
Outline: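 Light-driven proton uptake recorded as a pH rise from 8.0 to 8.1 with a combination microelectrode on an expanded-scale potentiometer. Medium: 100 mM sorbitol, 5 mM MgCl2, 10 mM KCl, 1 mM tricine pH 8.0, 0.05 mM MV. Compounds at 50–300 µM. I50 read from the plot of percent activity against concentration.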

For `Cc1cc(OC(=O)c2c(C)cc(OC(=O)c3c(C)cc(O)cc3O)cc2O)cc(O)c1C(=O)O` [GYROPHORIC ACID], the Activity (Spinacia oleracea [1]) was “Active”, the Activity (Spinacia oleracea [2]) was 33.8 and the IC50 (Echinochloa crus-galli [3]) was 2000 µM. The Activity (Spinacia oleracea [4]) was 72.1, the IC50 [5] was 87.1 µM and the Activity (Spinacia oleracea [6]) was 41. The Activity (Spinacia oleracea [7]) was 29.9, the IC50 (Echinochloa crus-galli [8]) was 2000 µM and the Activity (Spinacia oleracea [9]) was 84.3. For the same compound, the Activity (Spinacia oleracea [10]) was “Active”, the IC50 [11] was 2000 µM and the Activity (Spinacia oleracea [12]) was 16.8. For the same compound, the Activity (Spinacia oleracea [13]) was 40.3, the Activity (Spinacia oleracea [14]) was 93.4 and the Activity (Spinacia oleracea [15]) was “Active”. The Activity (Spinacia oleracea [16]) was 49.7, the Activity (Spinacia oleracea [17]) was 17.9 and the Activity (Spinacia oleracea [18]) was “Active”. For the same compound, the Activity (Spinacia oleracea [19]) was 4.1, the Activity (Spinacia oleracea [20]) was 79.9 and the Activity (Spinacia oleracea [21]) was 62.5. It also gave an IC50 [22] of 2000 µM, an Activity (Spinacia oleracea [23]) of 31.3 and an Activity (Spinacia oleracea [24]) of 58.5. It also gave an IC50 [25] of 59.7 µM.
With `COc1cc(C)c2c(=O)c3c(O)cc(OC)cc3oc2c1` [LICHEXANTHONE] the IC50 (Echinochloa crus-galli [3]) was > 2000 µM, the IC50 (Echinochloa crus-galli [8]) was > 2000 µM and the IC50 [11] was > 2000 µM. The IC50 [22] was > 2000 µM.
For `Cc1cc(O)cc(O)c1` [ORCINOL], the IC50 (Echinochloa crus-galli [3]) was > 8100 µM, the IC50 (Echinochloa crus-galli [8]) was 1100 µM and the IC50 [11] was 1000 µM. It also gave an IC50 [22] of 1700 µM.
With `COC(=O)c1c(C)cc(O)cc1O` [METHYL ORSELLINATE] the IC50 (Echinochloa crus-galli [3]) was 680 µM, the IC50 (Echinochloa crus-galli [8]) was 310 µM and the IC50 [11] was 290 µM. For the same compound, the IC50 [22] was 360 µM.
For `COC(=O)c1c(C)cc(O)c(C)c1O` [ATRARIC ACID], the IC50 (Echinochloa crus-galli [3]) was 1100 µM, the IC50 (Echinochloa crus-galli [8]) was 610 µM and the IC50 [11] was 320 µM. It also gave an IC50 [22] of 760 µM.
For `COC(=O)c1c(C)cc(O)c(C=O)c1O` [METHYL HAEMATOMMATE], the IC50 (Echinochloa crus-galli [8]) was 29 µM.
Compound `CN(C)C(=O)Nc1ccc(Cl)c(Cl)c1` [DCMU] has an IC50 [5] of 0.14 µM.
For `O=C(O)COc1ccc(Cl)cc1Cl` [2,4-DICHLOROPHENOXYACETIC ACID], the IC50 (Echinochloa crus-galli [3]) was > 230 µM, the IC50 (Echinochloa crus-galli [8]) was > 230 µM and the IC50 [22] was 880 µM.
With `Cc1cc(O)cc(OC(=O)c2c(C)cc(O)cc2O)c1` [LECANORIN] the Activity (Spinacia oleracea [1]) was “Active”, the Activity (Spinacia oleracea [2]) was 96 and the IC50 (Echinochloa crus-galli [3]) was 710 µM. For the same compound, the Activity (Spinacia oleracea [4]) was 64.3, the IC50 [5] was 136 µM and the Activity (Spinacia oleracea [6]) was “Active”. For the same compound, the Activity (Spinacia oleracea [7]) was 112, the IC50 (Echinochloa crus-galli [8]) was 180 µM and the Activity (Spinacia oleracea [9]) was 93.6. The Activity (Spinacia oleracea [10]) was “Active”, the IC50 [11] was 580 µM and the Activity (Spinacia oleracea [12]) was “Active”. For the same compound, the Activity (Spinacia oleracea [13]) was 88.9, the Activity (Spinacia oleracea [14]) was 59.1 and the Activity (Spinacia oleracea [15]) was “Active”. The Activity (Spinacia oleracea [16]) was 37.5, the Activity (Spinacia oleracea [17]) was 135 and the Activity (Spinacia oleracea [18]) was “Active”. For the same compound, the Activity (Spinacia oleracea [19]) was “Active”, the Activity (Spinacia oleracea [20]) was 25 and the Activity (Spinacia oleracea [21]) was 8.4. It also gave an IC50 [22] of 760 µM, an Activity (Spinacia oleracea [23]) of 15.7 and an Activity (Spinacia oleracea [24]) of 86.9. For the same compound, the IC50 [25] was 140 µM.
